Reference: article PMC4508496 (Theranostics, 2015)
“Also recorded” adds a separate entry of the source. * marks the point of attachment. AMC = Cc1cc(=O)oc2cc(N*)ccc12; Boc = CC(C)(C)OC(=O)*

Legend:
MDA-MB-468 cells [1] = test: Cellular efflux titration; format: cell-based, human; conditions: 120 min efflux
Outline: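 MDA-MB-468 cells (1 million per well) were loaded for 1 h at 37 °C with 4 μCi of the 18F probe plus 0, 5, 25 or 50 μM of its non-radioactive analogue. Medium was then refreshed, marking efflux time 0. At 5–120 min the medium was exchanged and the removed medium was γ-counted. Cells were harvested and counted at 120 min to back-calculate total radioactivity at time 0.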

[2] = Pharmacokinetic study of 1 in mice after i.v. administration; format: in vivo; conditions: i.v. about 3.0 mCi/kg, n = 5
Outline: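 Mice received the 18F radiotracer intravenously at about 3.0 mCi/kg. Mean plasma concentration–time profiles were fitted to a two-compartment model, from which t1/2, AUC0-t, CLtot, Vd and Cmax were derived.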

MDA-MB-468 cells [3] = test: Cell uptake of 1; format: cell-based, human; conditions: 30 min; 600,000 MDA-MB-468 cells, 1 µCi of 1; γ-counter
Outline: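 MDA-MB-468 cells (600,000 per well) were seeded for 6 h. Medium was then replaced with fresh medium carrying 1 µCi of the 18F-labelled probe per well. Cells and medium were harvested at 5, 10, 20, 30, 60 and 90 min, and radioactivity was counted on a γ-counter.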

MDA-MB-468 tumor = test: MicroPET tumor uptake in MDA-MB-468 tumor-bearing nude mice; format: in vivo; conditions: for tumor uptake of 1: PET, n = 4
Outline: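 Female BALB/c nude mice (4–8 weeks) received subcutaneous foreleg xenografts of 4 × 10^7 MDA-MB-468 cells in PBS, grown 4–6 weeks. Under isoflurane, mice were randomised to tail-vein dosing: 85 µCi of the 18F probe alone, or the probe plus 20 µmol/kg of its non-radioactive analogue. Ten-minute static PET scans were taken at 10 min to 6 h, reconstructed by 3D OSEM without attenuation or scatter correction. Decay-corrected ROI values were converted assuming 1 g/mL tissue density and divided by administered activity to give %ID/g.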

furin [4] = target: T1, furin (Homo sapiens, UniProt P09958); conditions: 30 °C; ref Bachem; cited from earlier work
MDA-MB-468 cells [5] = test: Cell permeability of 1-Cold by fluorescence cell imaging; format: cell-based, human; conditions: 100 µM, 37 °C, 0.5 h, fluorescence microscopy
Outline: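 MDA-MB-468 breast adenocarcinoma cells were grown in DMEM with 10% FBS at 37 °C under 5% CO2. Cells (3 × 10^6) were exposed to the test compound (100 µM, 37 °C, 0.5 h) and washed three times with PBS. They were then imaged live on an inverted fluorescence microscope in the DAPI channel, with DIC overlay. The probe emits at 450 nm after intracellular furin-driven condensation.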

[6] = Nanoparticle characterisation after furin incubation; format: physicochemical; conditions: 100 μM, furin 1 nmol/U, pH 7.4, 37 °C, 4 h vs before incubation
Outline: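 The non-radioactive analogue (100 µM) was incubated with furin (1 nmol/U) for 4 h at 37 °C. UV-vis spectra were recorded at room temperature. For TEM (200 kV), carbon-coated copper grids were dipped in the suspension, plunged into liquid nitrogen and freeze-dried. SEM was run on the same mixture. One furin unit releases 1 pmol MCA from Boc-RVRR-MCA per minute at 30 °C.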

MDA-MB-468 cells [7] = test: MTT assay; format: cell-based, human; conditions: for cells survived (MTT): MDA-MB-468
Outline: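 MDA-MB-468 cells in log phase were seeded at 3 × 10^3 per well and settled 12 h (37 °C, 5% CO2). They were then exposed to the test compound at 25, 50 or 100 µM in medium for 3, 6 or 12 h. MTT (5 mg/mL stock in PBS, pH 7.4) was added for 4 h, and formazan was dissolved in 10% SDS/PBS. Absorbance was read at 570/680 nm. Viability (%) = mean treated absorbance / mean control absorbance × 100.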

furin [8] = target: T1, furin; test: Michaelis-Menten kinetics of furin cleavage; format: biochemical
furin [9] = target: T1, furin; test: Time course HPLC analysis of furin-controlled condensation; format: biochemical; conditions: 100 µM, 1 nmol/U of furin, 37 °C
Outline: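 The non-radioactive analogue (100 µM) was incubated with furin (1 nmol/U) at 37 °C. Mixtures were analysed by HPLC eluted with CH3CN and water, each containing 0.1% TFA, against the untreated compound in water.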

T1 sequence (P09958 108-595 limits assumed): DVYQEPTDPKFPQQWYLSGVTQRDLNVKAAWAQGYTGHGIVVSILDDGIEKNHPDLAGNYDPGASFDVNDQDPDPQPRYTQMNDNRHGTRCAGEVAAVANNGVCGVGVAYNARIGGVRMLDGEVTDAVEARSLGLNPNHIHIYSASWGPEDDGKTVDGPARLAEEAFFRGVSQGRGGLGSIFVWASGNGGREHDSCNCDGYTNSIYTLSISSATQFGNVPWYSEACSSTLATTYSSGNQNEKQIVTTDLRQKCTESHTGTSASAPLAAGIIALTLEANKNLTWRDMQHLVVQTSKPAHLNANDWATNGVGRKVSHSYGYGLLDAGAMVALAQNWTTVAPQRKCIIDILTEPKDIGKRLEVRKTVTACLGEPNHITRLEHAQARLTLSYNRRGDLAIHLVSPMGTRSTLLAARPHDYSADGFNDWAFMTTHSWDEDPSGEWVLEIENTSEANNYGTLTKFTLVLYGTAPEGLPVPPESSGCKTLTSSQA

Acetyl-Arg-Val-Arg-Arg-Cys(StBu)-Lys(^18F-FB)-CBT [compound 1]
initial radioactivity retained after cell efflux (MDA-MB-468 cells [1]; 4 μCi of 1 alone, 1 h pre-incubation 37 °C, 1 million cells): 13.1 ± 1.2% | initial radioactivity retained after cell efflux (MDA-MB-468 cells [1]; 4 μCi of 1 co-incubated with 5 μM 1-Cold): 20.3 ± 4.2% | initial radioactivity retained after cell efflux (MDA-MB-468 cells [1]; 4 μCi of 1 co-incubated with 25 μM 1-Cold): 28.5 ± 1.4% | initial radioactivity retained after cell efflux (MDA-MB-468 cells [1]; 4 μCi of 1 co-incubated with 50 μM 1-Cold): 32.1 ± 0.9% | Cmax [2]: 7.471 mCi L^-1 | mean AUC0-t [2]: 452.2 min mCi L^-1 | cellular uptake (plateau) (MDA-MB-468 cells [3]): 20.4 % of total radioactivity | tumor uptake ratio (Co-injected/1 alone) (MDA-MB-468 tumor; 10 min p.i.): 2.5 | tumor uptake of 1 (MDA-MB-468 tumor; 10 min p.i., 85 µCi 1 alone): 1.02 ± 0.19 % ID/g | tumor uptake of 1 (MDA-MB-468 tumor; 10 min p.i., co-injected 85 µCi 1 + 20 µmol/kg 1-Cold): 2.52 ± 0.95 % ID/g | tumor uptake ratio (Co-injected/1 alone) (MDA-MB-468 tumor; 30 min p.i.): 3.6 | tumor uptake of 1 (MDA-MB-468 tumor; 30 min p.i., 85 µCi 1 alone): 1.12 ± 0.08 % ID/g | tumor uptake of 1 (MDA-MB-468 tumor; 30 min p.i., co-injected 85 µCi 1 + 20 µmol/kg 1-Cold): 4.08 ± 0.48 % ID/g | tumor uptake ratio (Co-injected/1 alone) (MDA-MB-468 tumor; 60 min p.i.): 6.4 | tumor uptake of 1 (MDA-MB-468 tumor; 60 min p.i., 85 µCi 1 alone): 0.52 ± 0.18 % ID/g | tumor uptake of 1 (MDA-MB-468 tumor; 60 min p.i., co-injected 85 µCi 1 + 20 µmol/kg 1-Cold): 3.31 ± 1.22 % ID/g | tumor uptake ratio (Co-injected/1 alone) (MDA-MB-468 tumor; 120 min p.i.): 7.9 | tumor uptake of 1 (MDA-MB-468 tumor; 120 min p.i., co-injected 85 µCi 1 + 20 µmol/kg 1-Cold): 2.27 ± 1.86 % ID/g | tumor uptake of 1 (MDA-MB-468 tumor; 240 min p.i., 85 µCi 1 alone): 0.19 ± 0.03 % ID/g | tumor uptake of 1 (MDA-MB-468 tumor; 240 min p.i., co-injected 85 µCi 1 + 20 µmol/kg 1-Cold): 1.55 ± 1.75 % ID/g | tumor uptake ratio (Co-injected/1 alone) (MDA-MB-468 tumor; 360 min p.i.): 6.5 | tumor uptake of 1 (MDA-MB-468 tumor; 360 min p.i., 85 µCi 1 alone): 0.19 ± 0.05 % ID/g | tumor uptake of 1 (MDA-MB-468 tumor; 360 min p.i., co-injected 85 µCi 1 + 20 µmol/kg 1-Cold): 1.28 ± 1.07 % ID/g

Boc-RVRR-{AMC} [Boc-RVRR-AMC]
speed of furin cleavage of commercial substrate (furin [4]): 1 pmol/U per min

CC(=O)N[C@@H](CCCNC(=N)N)C(=O)N[C@H](C(=O)N[C@@H](CCCNC(=N)N)C(=O)N[C@@H](CCCNC(=N)N)C(=O)N[C@@H](CSSC(C)(C)C)C(=O)N[C@@H](CCCCNC(=O)c1ccc(F)cc1)C(=O)Nc1ccc2nc(C#N)sc2c1)C(C)C [1-Cold]
cell permeability (intracellular fluorescence) (MDA-MB-468 cells [5]): good cell permeability | UV-vis absorption at 500-700 nm (light scattering, aggregation) [6]: obvious increase of absorption | cells survived (MTT) (MDA-MB-468 cells [7]; 25 µM, 3 h): 110% | cells survived (MTT) (MDA-MB-468 cells [7]; 25 µM, 12 h): 98% | cells survived (MTT) (MDA-MB-468 cells [7]; 50 µM, 3 h): 103% | cells survived (MTT) (MDA-MB-468 cells [7]; 50 µM, 12 h): 105% | cells survived (MTT) (MDA-MB-468 cells [7]; 100 µM, 3 h): 87% | cells survived (MTT) (MDA-MB-468 cells [7]; 100 µM, 12 h): 68% | cytotoxicity to MDA-MB-468 cells (MTT), in words (MDA-MB-468 cells [7]; up to 12 h (abstract: 50 µM)): did not impose cytotoxicity; also recorded: nontoxic | Kcat of furin relative to Boc-RVRR-AMC (furin [8]; calculated, Figure S10): 35 times | Kcat/KM of furin relative to Boc-RVRR-AMC (furin [8]; calculated, Figure S10): 15 times | binding affinity to furin, fold lower than that of Boc-RVRR-AMC (furin [8]; from KM values): 2.4 fold | time in which furin-controlled condensation was accomplished (furin [9]): ≤ 2 h
